{"source": "paper PMC7182240", "about": "(The Pediatric Infectious Disease Journal, 2020)", "key": {"invasive candidiasis": {"system": "invasive candidiasis", "conditions": "cited from earlier work"}, "Safety and tolerability": {"assay": "Safety and tolerability", "type": "in vivo, human", "outline": "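Safety population: all 19 patients aged 1 month to <2 years, with confirmed or high-risk invasive candidiasis, who received IV drug (3 mg/kg day 1, then 1.5 mg/kg daily, ≤1.1 mg/min, ≤35 days). Optional oral fluconazole was allowed after ≥10 days (confirmed cases) or ≥5 days (high-risk), to ≤49 days total. Treatment-emergent adverse events and all-cause mortality were recorded throughout the study and summarized descriptively.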"}, "[1]": {"system": "invasive candidiasis, including candidemia (Candida species)", "assay": "Global response, relapse and microbiologic outcome in invasive candidiasis", "type": "in vivo, human", "outline": "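Modified intent-to-treat patients (≥1 dose, microbiologically confirmed Candida infection) received IV drug: 3 mg/kg loading dose on day 1, then 1.5 mg/kg daily for ≤35 days. An optional switch to oral fluconazole (6–12 mg/kg/d, max 800 mg/d) was allowed after ≥10 days IV, to ≤49 days total. Global response was assessed at end of IV therapy, end of treatment, and week 2 and 6 follow-up. Relapse and new infection were also assessed. Analysis was descriptive.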"}, "[2]": {"assay": "PS80 plasma concentration in infants", "type": "in vivo, human", "conditions": "infants receiving anidulafungin formulated with PS80"}, "[3]": {"conditions": "safety population n = 19, all causalities, AEs up to 30 days after last dose"}}, "note": "“Also recorded” adds a separate entry of the source. *1 amine or outer side, *2 acyl side, *3 side chain or, on linkers, in order; H or OH if unused. Where a SMILES comes first, the peptide text is derived from it. Bridges are numbered along the chain shown (N, C = ends). [ ]: non-standard residue; d: D form. The star is where a group is joined. pTerphenylCO(4''-OnC5H11) = CCCCCOc1ccc(-c2ccc(-c3ccc(C(=O)*)cc3)cc2)cc1; Orn(4R-OH,5R-OH) = O=C([C@H](C[C@@H](O)[C@@H](O)N[*:3])N[*:1])[*:2]; hTyr(3S-OH,4S-OH) = N[C@H](C(=O)O)[C@H](O)[C@@H](O)c1ccc(O)cc1; Pro(3S-OH,4S-Me) = C[C@H]1CN[C@H](C(=O)O)[C@H]1O; Hyp = O=C(O)[C@@H]1C[C@@H](O)CN1"}
{"molecule": "CCCCCOc1ccc(-c2ccc(-c3ccc(C(=O)N[C@H]4C[C@@H](O)[C@@H](O)NC(=O)[C@@H]5[C@@H](O)[C@@H](C)CN5C(=O)[C@H]([C@@H](C)O)NC(=O)[C@H]([C@H](O)[C@@H](O)c5ccc(O)cc5)NC(=O)[C@@H]5C[C@@H](O)CN5C(=O)[C@H]([C@@H](C)O)NC4=O)cc3)cc2)cc1", "note": "[anidulafungin] ({pTerphenylCO(4''-OnC5H11)}-[Orn(4R-OH,5R-OH)]T[Hyp][hTyr(3S-OH,4S-OH)]T[Pro(3S-OH,4S-Me)]; lactam 1-C)", "values": [{"measurement": "Global response of success at EOIVT in adults", "setting": "invasive candidiasis", "value": 75.6, "unit": "%"}, {"measurement": "Patients with treatment-related TEAEs", "setting": "Safety and tolerability; 3 of 19 patients", "value": 15.8, "unit": "%"}, {"measurement": "Patients with severe TEAEs", "setting": "Safety and tolerability; 7 of 19 patients", "value": 36.8, "unit": "%"}, {"measurement": "Patients with TEAEs of any causality", "setting": "Safety and tolerability; 17 of 19 patients, safety population", "value": 89.5, "unit": "%"}, {"measurement": "Treatment-related deaths", "setting": "Safety and tolerability; safety population n = 19", "value": "no treatment-related deaths occurred; also recorded: No deaths were considered related to anidulafungin"}, {"measurement": "Incidence of TEAE: Device-related infection", "setting": "Safety and tolerability; [3]", "value": "1 (5.3) n (%)"}, {"measurement": "Incidence of TEAE: Lower respiratory tract infection", "setting": "Safety and tolerability; [3]", "value": "1 (5.3) n (%)"}, {"measurement": "Incidence of TEAE: Upper respiratory tract infection", "setting": "Safety and tolerability; [3]", "value": "1 (5.3) n (%)"}, {"measurement": "Global response success rate at EOIVT", "setting": "[1]; 11 of 16 patients, MITT, 1 month to <2 years", "value": 68.8, "unit": "%"}, {"measurement": "Patients achieving negative blood cultures", "setting": "[1]; 15 of 16", "value": 93.8, "unit": "%"}, {"measurement": "Resistance to anidulafungin", "setting": "[1]; Candida species", "value": "No resistance to anidulafungin was observed"}, {"measurement": "Median time to first negative blood culture", "setting": "[1]; MITT population", "value": 3, "unit": "days"}, {"measurement": "Relapse or new infection", "setting": "[1]; week 2 and week 6 follow-up visits", "value": "No patients relapsed or experienced new infection"}]}
{"molecule": "polysorbate 80 [PS80]", "values": [{"measurement": "Hepatotoxicity or PS80 accumulation", "setting": "[2]", "value": "No hepatotoxicity or PS80 accumulation was detected"}]}
{"molecule": "OC(Cn1cncn1)(Cn1cncn1)c1ccc(F)cc1F", "note": "[fluconazole]", "values": [{"measurement": "TEAEs related to fluconazole", "setting": "Safety and tolerability; 6 patients switched to oral fluconazole 6-12 mg/kg/d", "value": "No patients experienced TEAEs related to fluconazole"}]}
